Results: the array DNA melting data of Ke et al. (doi:10.1101/2024.01.08.574731)

Columns and labels:
[1] = folding enthalpy; higher = less favourable; fluorescence melt of hairpins on a sequencing array, two-state fit; conditions: sodium 0.088 M
Method in brief: (§1)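 On a sequenced MiSeq flow cell, library hairpins with annealed Cy3 and quencher oligos were imaged for Cy3 fluorescence in 2.5 °C steps up to 60 °C, in 50 mM Na-HEPES pH 8.0, 25 mM NaCl. Normalisation used pre-quench Cy3 and control constructs. Bootstrapped two-state fits gave melting temperature and folding enthalpy, combined by inverse variance across four replicates and with fitted temperatures raised by 9.35 °C to match UV melts.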

[2] = melting temperature; fluorescence melt of hairpins on a sequencing array, two-state fit, raised by 9.35 °C to match UV melts; conditions: sodium 0.088 M
Method in brief: as §1

| Sequence | folding enthalpy [1] [kcal/mol] | Tm [2] [°C] |
| --- | --- | --- |
| GTCTCCGAAAGGAAGGAC ((((((....)))..))) | -16.5 | 36.2 |
| GGATTGTCGAAAGACTCC (((..(((....)))))) | -16 | 30.9 |
| GGCCGGACGAAAGTCGCC (((..(((....)))))) | -21.5 | 50 |
| GCAGTGGGAAACCACCAC (..((((....))))..) | -12.2 | 30.6 |
| GCCAAGCCGAAAGGCGGC (((..(((....)))))) | -16.1 | 64.2 |
| GTGGCGGGAAACCACCAC ((((.((....)).)))) | -35.4 | 51.5 |
| GATCTATGATTAGATC ((((((....)))))) | -31.9 | 39.8 |
| GACGCCGAAAGGCAAGTC ((((((....)))..))) | -19.7 | 48.9 |
| GACTGAGGAAACTTAGTC ((((.((....)).)))) | -26.3 | 39.4 |
| GCGTTGGTACGC ((((....)))) | -20.9 | 51.3 |
| GCATGGGGAAACCCACAC (..((((....))))..) | -14.2 | 29 |
| GCCCGTGCGAAAGCAGGC (((..(((....)))))) | -12.4 | 52 |
| GATAGGGGAAACTCTATC (((((.(....).))))) | -31.2 | 35.7 |
| GTGGCCGAAAGGCTTCAC ((((((....)))..))) | -12.4 | 33.6 |
| GGGCAACGAAAGTTCCC (((.(((....)))))) | -22.1 | 47.4 |
| GGAGTTCGAAAGAAGTCC (((.(((....))).))) | -41.3 | 54.1 |
| GGATCCGAAAGGAAGTCC ((((((....)))..))) | -10.1 | 29.5 |
| GGTGCCGGAAACGGCGTC (..((((....))))..) | -9.71 | 42.2 |
| GATCAGGTCACTGATC ((((((....)))))) | -45.8 | 59.4 |
| GTATGCGAAAGCACTAC ((((((....))).))) | -13.2 | 37.3 |
| GTCCGCGGAAACGTGGAC ((((.((....)).)))) | -43.5 | 62 |
| GATCTCCATGAGATC ((((((...)))))) | -42.1 | 53.3 |
| GAGTGGCGAAAGCCCCTC (((.(((....))).))) | -19.9 | 48.3 |

| Sequence | folding enthalpy [1] [kcal/mol] | Tm [2] [°C] |
| --- | --- | --- |
| GATCAGTATGCTGATC ((((((....)))))) | -36.1 | 55.2 |
| GGTTTAGGAAACTGAACC ((((.((....)).)))) | -31.8 | 43.2 |
| GCTTTGCGAAAGCCAGGC ((.(.((....)).).)) | -10.2 | 38.3 |
| GCCGAGCGAAAGCTTTGC ((..(((....)))..)) | -12.6 | 39.1 |
| GCATTGCGAAAGCGCTGC (((..((....))..))) | -18.8 | 45.7 |
| GTGTCAGGAAACTGGCAC (((.(((....))).))) | -39.4 | 54.4 |
| GGGTAAACGAAAGTTCCC (((..(((....)))))) | -20.7 | 39.8 |
| GCACCGCGAAAGCGTAGC ((..(((....)))..)) | -12.3 | 41.2 |
| GGGTGCCGAAAGGCCCCC (((.(((....))).))) | -15.6 | 66.8 |
| GTCAGGGGAAACCCCGAC (((.(((....))).))) | -24.8 | 50.2 |
| GAGCGACGAAAGTCACTC (((.(((....))).))) | -25.9 | 52.2 |
| GCTACTGGAAACAGTAAC (.(((((....))))).) | -16 | 31.5 |
| GCGTTCGAAAGAACTCGC ((((((....)))..))) | -17 | 44.7 |
| GATCTATTTATAGATC ((((((....)))))) | -48.6 | 51.8 |
| GCTATGGCGAAAGCCAGC (((..(((....)))))) | -11.2 | 42.6 |
| GATCTTAACAAAGATC ((((((....)))))) | -33 | 42.5 |
| GTTCCAGAAATGGAAC ((((((....)))))) | -32.2 | 53.4 |
| GAGTGCGAAAGCACGCTC ((((((....)))..))) | -10.9 | 66.7 |
| GACAAGCCGAAAGGCGTC (((..(((....)))))) | -9.16 | 42.3 |
| GCACATACGAAAGTATGC (((..(((....)))))) | -9.91 | 35.4 |
| GCCCTACGAAAGTATGGC (((.(((....))).))) | -34.3 | 49 |
| GGACAGGGAAACCTGTTC (.(((((....))))).) | -22.9 | 50 |
| GCGGAGGACCGC ((((....)))) | -19.5 | 52.4 |

| Sequence | folding enthalpy [1] [kcal/mol] | Tm [2] [°C] |
| --- | --- | --- |
| GCGGCGACCGC ((((...)))) | -16 | 55.8 |
| GATCTGGCCGCAGATC ((((((....)))))) | -36 | 52.3 |
| GCGTTCGAAAGAAGGCGC ((((((....)))..))) | -33.6 | 55.6 |
| GCGTAGGGAAACCTATGC ((.((((....)))).)) | -34.1 | 50.3 |
| GATCAGCACCTGATC ((((((...)))))) | -31.1 | 48.3 |
| GACTACGAAAGTATTGTC ((((((....)))..))) | -15.2 | 29.6 |
| CGTATACGGAAACGTACG (((..(((....)))))) | -27.7 | 33 |
| CGCCCGGAAACGGACGCG ((((((....)))..))) | -12.2 | 50.2 |
| GCTCCGCGAAAGCGCTGC ((..(((....)))..)) | -12.3 | 37.4 |
| GCCACGCGAAAGCCTCGC ((.(.((....)).).)) | -7.67 | 27 |
| GGGTGTGGAAACACGCCC (((.(((....))).))) | -39.6 | 62.5 |
| GCCTGTGGAAACACAGAC (.(((((....))))).) | -15.8 | 42.6 |
| GGAACCGAAAGGTCGTCC ((((((....)))..))) | -10.8 | 31.4 |
| GCACTACGAAAGTATGC (((.(((....)))))) | -25.5 | 43 |
| GGAGGGGGAAACCCCCCC ((.((((....)))).)) | -14.9 | 50.9 |
| GATCGAGGACTCGATC ((((((....)))))) | -38.4 | 60.1 |
| GGTTCTGGAAACAGAGTC (..((((....))))..) | -11.8 | 28.1 |
| GTCTTCGAAAGAACGAC ((((((....))).))) | -21.2 | 37.6 |
| GGAAAGGGAAACTTTTCC (((((.(....).))))) | -18.8 | 38.4 |
| GGACCTGGAAACAGGTTC (.(((((....))))).) | -27.5 | 52.7 |
| GCCATGCGAAAGCAATGC ((..(((....)))..)) | -12.6 | 41.3 |
| GGCCTTGAAAAAGGCC ((((((....)))))) | -39.9 | 68.4 |
| GATCTCCGAGAGATC ((((((...)))))) | -35.2 | 51 |

| Sequence | folding enthalpy [1] [kcal/mol] | Tm [2] [°C] |
| --- | --- | --- |
| GATCTCAGTGAGATC ((((((...)))))) | -31.9 | 53.1 |
| GATCGGACATCCGATC ((((((....)))))) | -38.7 | 55.3 |
| GCGGGTCCCCGC ((((....)))) | -23.5 | 66.8 |
| GTGCAGGAAACTGCAC ((((((....)))))) | -35.9 | 68.2 |
| GAGTACGAAAGTAAGCTC ((((((....)))..))) | -14.9 | 29.3 |
| GCCAACGGAAACGTCAGC ((..(((....)))..)) | -12.1 | 28.3 |
| GTTGGTGAAAACCAAC ((((((....)))))) | -37 | 58.5 |
| GGTCTGCGAAAGCACACC (((.(((....))).))) | -20.9 | 42.1 |
| CGAACGGAAACGTCTCG ((((((....))).))) | -29.3 | 36.8 |
| GAATCGGGAAACTGGTTC (((.(.(....).).))) | -19.8 | 29.3 |
| GATCGTAAGTACGATC ((((((....)))))) | -32.9 | 53.3 |
| GCATTGCGAAAGCATGGC ((..(((....)))..)) | -19.9 | 45.8 |
| GCTGTGCGAAAGCATCGC ((..(((....)))..)) | -17.9 | 44.6 |
| CGACCCCGGAAACGGTCG (((..(((....)))))) | -21.3 | 44.4 |
| GCGAAGCGAAAGCTGGGC ((..(((....)))..)) | -9.44 | 43.7 |
| GTCAACGAAAGTTTTGAC ((((((....)))..))) | -17.4 | 32.8 |
| GGAGGAGGAAACTCTTCC (((.(((....))).))) | -29.1 | 42.2 |
| GCGGAACGAAAGTTCGC (((.(((....)))))) | -24.4 | 58.9 |
| CGTGCGGAAACGCTAACG ((((((....)))..))) | -20 | 43.5 |
| GCTAGGGGAAACCCTGGC ((.((((....)))).)) | -36.9 | 53.4 |
| GCGTGCCTACGC ((((....)))) | -27.6 | 57 |
| GGTATTGAAAAATACC ((((((....)))))) | -38.8 | 49 |
| GATCGGTAACCCGATC ((((((....)))))) | -32.7 | 54.3 |
